Data as given in publication PMC8791645 (Advanced therapeutics, 2021).
Like-named read-outs stand apart in the source and are kept apart here.

Assays:
M9-ENL1 cells = test: MTT cell viability assay with M9-ENL1 cells; assay type: cell-based
[1] = Drug loading capacity in PSMA-b-PS NPs; assay type: physicochemical; conditions: mg drug loaded/mg NPs × 100, PSMA-b-PS NPs
Summary of the method: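 Test compounds in chloroform (3 mg mL−1) stirred with aqueous NPs at 1:3 drug:NP weight ratio, left uncovered overnight to evaporate solvent (acetone in some runs). Insoluble drug removed by two 4000 rpm spins, and unloaded drug by 100 000 MWCO centrifugal filtration (2000 rpm, 10 min). Quantified by C18 reversed-phase HPLC at 210 nm against methanol standards. LC = mg drug loaded/mg NPs × 100.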

[2] = Drug release from PSMA-b-PS based NPs; assay type: physicochemical; conditions: for release half-life from NPs: PSMA-b-PS NPs, PBS pH 7.4, 37 °C
Summary of the method: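 Loaded NPs dialysed (6–8 kDa MWCO) against phosphate-buffered saline, pH 7.4, 37 °C. Aliquots taken at 0, 1, 2, 4, 6, 8, 24, 48 and 72 h, with sink medium replaced at 2, 8, 24 and 48 h. Each aliquot mixed with an equal volume of methanol and analysed by C18 HPLC with 210 nm detection.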

MV411 cells = test: alamarBlue cell viability; assay type: cell-based
[3] = Serum stability of MCL analogs; assay type: in vitro ADME, mouse

C=C1C(=O)O[C@H]2[C@H]1CCC(C)=C1CC[C@@](C)(O)[C@@H]12 [MCL, Micheliolide, reference compound]
CC50 (M9-ENL1 cells; M9-ENL1, 24 h, read-out: LC50 M9-ENL1): 15.4 ± 1.1 µM
loading capacity (LC) [1]: ≈ 14%
release half-life from NPs [2]: 19.8 min
CC50 (MV411 cells; Homo sapiens, MV4-11, 24 h, read-out: LC50 MV-411): 5.6 ± 2.8 µM

C=C1C(=O)O[C@H]2[C@H]1CCC(C)=C1[C@H](OC(=O)c3ccc(C(F)(F)F)cc3)C[C@@](C)(O)[C@@H]12 [MCL-13]
CC50 (M9-ENL1 cells): 1.8 ± 1 µM
CC50 (MV411 cells): 1.8 ± 0.7 µM

C=C1C(=O)O[C@H]2[C@H]1CCC(COC(=O)c1cc(C(F)(F)F)cc(C(F)(F)F)c1)=C1CC[C@@](C)(O)[C@@H]12 [MCL-19]
hydrolysis ([3]; free compound, 24 h incubation in both 50% and 100% serum): 80–90%
degradation half-life in serum ([3]; free drug, 50% serum): 18 min
intact compound ([3]; free drug, 50% serum, after 8 h of incubation): 7 ± 2%
CC50 (M9-ENL1 cells): 4.1 ± 1.1 µM
release half-life from NPs [2]: 540 min
release rate from NPs ([2]; from 0–8 h): 5.7 h⁻¹
CC50 (MV411 cells): 1.7 ± 0.9 µM
